target: T1, Progesterone receptor (Rattus norvegicus) (UniProt Q63449); assay: Displacement of [3H]R5020 from rat progesterone receptor(PgR)
T1 sequence (whole entry): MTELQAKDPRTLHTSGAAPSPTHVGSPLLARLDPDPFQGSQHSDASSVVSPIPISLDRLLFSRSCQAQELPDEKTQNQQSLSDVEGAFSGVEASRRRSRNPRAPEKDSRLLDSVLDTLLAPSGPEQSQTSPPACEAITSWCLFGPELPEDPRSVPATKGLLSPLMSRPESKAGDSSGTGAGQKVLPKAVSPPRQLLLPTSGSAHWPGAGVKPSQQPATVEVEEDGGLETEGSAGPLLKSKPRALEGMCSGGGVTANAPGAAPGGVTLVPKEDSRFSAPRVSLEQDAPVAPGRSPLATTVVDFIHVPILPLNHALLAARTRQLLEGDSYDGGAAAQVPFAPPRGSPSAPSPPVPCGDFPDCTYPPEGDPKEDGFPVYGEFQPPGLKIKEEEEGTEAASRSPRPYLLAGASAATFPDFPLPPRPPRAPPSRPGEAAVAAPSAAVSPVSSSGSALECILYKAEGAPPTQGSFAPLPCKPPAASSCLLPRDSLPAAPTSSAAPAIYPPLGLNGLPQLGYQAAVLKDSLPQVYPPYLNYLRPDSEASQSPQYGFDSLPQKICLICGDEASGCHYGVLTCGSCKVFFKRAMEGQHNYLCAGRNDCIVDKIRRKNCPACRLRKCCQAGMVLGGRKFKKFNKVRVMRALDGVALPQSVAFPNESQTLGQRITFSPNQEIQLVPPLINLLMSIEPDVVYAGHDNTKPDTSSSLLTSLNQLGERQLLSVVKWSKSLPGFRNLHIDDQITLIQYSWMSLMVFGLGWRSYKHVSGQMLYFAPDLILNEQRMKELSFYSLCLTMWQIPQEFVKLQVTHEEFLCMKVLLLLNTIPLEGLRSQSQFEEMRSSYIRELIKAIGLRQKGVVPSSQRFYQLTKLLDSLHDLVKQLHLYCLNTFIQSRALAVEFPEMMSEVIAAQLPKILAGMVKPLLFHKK
How it was run: (§1)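 Competitive radiometric binding assay giving relative binding affinities. The reference standards were R5020 for rat PgR, aldosterone for rat MR and estradiol for human SBP.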

Point of comparison: `C[C@@H]1CC2=CC(=O)CC[C@@H]2C2CC[C@@]3(C)C(C[C@H](F)[C@@H]3O)C21` (some centres undefined), relative binding affinity (RBA) 1.6. Against it:
- C[C@@H]1CC2=CC(=O)CC[C@@H]2C2CC[C@@]3(C)C(C[C@@H](F)[C@@H]3O)C21 (some centres undefined) — higher, 5.7
- C[C@@H]1CC2=CC(=O)CC[C@@H]2C2CC[C@@]3(C)C(CC[C@@]3(O)CF)C21 (some centres undefined) — higher, 10.3
- C[C@]12C=CC3=C4CCC(=O)C=C4CCC3C1CC[C@@]2(O)CF (some centres undefined) — higher, 10.5
- C[C@]1(O)CC[C@H]2[C@@H]3CCC4=CC(=O)CCC4=C3C=C[C@@]21C — higher, 43.7
- C[C@]12CC[C@H]3[C@@H](CCC4=CC(=O)CC[C@@H]43)[C@@H]1CC[C@@H]2O — higher, 3.1
- C[C@@H]1CC2=CC(=O)CC[C@@H]2C2CC[C@@]3(C)C(CC[C@@H]3O)C21 (some centres undefined) — higher, 3.7

species on record: Rattus norvegicus; assay: Relative affinity for rat androgen receptor(AR) and progesterone receptor(PgR)
How it was run: (§2)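 Each ratio is AR relative binding affinity divided by the RBA for PgR, MR or SBP. The AR source was ventral prostate cytosol from mature male Holtzman rats orchidectomized 24 h before. Cytosol was preincubated with triamcinolone acetonide to block PgR and corticosteroid receptors. [3H]R1881 served as tracer, incubated 18 h at 0 °C. Free ligand was removed with dextran-coated charcoal, 15 min at 0 °C. AR RBA is on a percent scale versus R1881.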

Point of comparison: `C[C@]12C=CC3=C4CCC(=O)C=C4CCC3C1CC[C@@]2(O)CF` (some centres undefined), RBA ratio 1.8. Against it:
- C[C@@H]1CC2=CC(=O)CC[C@@H]2C2CC[C@@]3(C)C(C[C@H](F)[C@@H]3O)C21 (some centres undefined) — higher, 23.4
- C[C@@H]1CC2=CC(=O)CC[C@@H]2C2CC[C@@]3(C)C(C[C@@H](F)[C@@H]3O)C21 (some centres undefined) — higher, 3.8
- C[C@@H]1CC2=CC(=O)CC[C@@H]2C2CC[C@@]3(C)C(CC[C@@]3(O)CF)C21 (some centres undefined) — higher, 5.2
- C[C@]1(O)CC[C@H]2[C@@H]3CCC4=CC(=O)CCC4=C3C=C[C@@]21C — higher, 2.3
- C[C@@H]1CC2=CC(=O)CC[C@@H]2C2CC[C@@]3(C)C(CC[C@@H]3O)C21 (some centres undefined) — higher, 42.1

target: T2, Mineralocorticoid receptor (Rattus norvegicus) (UniProt P22199); assay: Displacement of [3H]aldosterone from rat Mineralocorticoid receptor; how it was run: as §1
T2 sequence (whole entry): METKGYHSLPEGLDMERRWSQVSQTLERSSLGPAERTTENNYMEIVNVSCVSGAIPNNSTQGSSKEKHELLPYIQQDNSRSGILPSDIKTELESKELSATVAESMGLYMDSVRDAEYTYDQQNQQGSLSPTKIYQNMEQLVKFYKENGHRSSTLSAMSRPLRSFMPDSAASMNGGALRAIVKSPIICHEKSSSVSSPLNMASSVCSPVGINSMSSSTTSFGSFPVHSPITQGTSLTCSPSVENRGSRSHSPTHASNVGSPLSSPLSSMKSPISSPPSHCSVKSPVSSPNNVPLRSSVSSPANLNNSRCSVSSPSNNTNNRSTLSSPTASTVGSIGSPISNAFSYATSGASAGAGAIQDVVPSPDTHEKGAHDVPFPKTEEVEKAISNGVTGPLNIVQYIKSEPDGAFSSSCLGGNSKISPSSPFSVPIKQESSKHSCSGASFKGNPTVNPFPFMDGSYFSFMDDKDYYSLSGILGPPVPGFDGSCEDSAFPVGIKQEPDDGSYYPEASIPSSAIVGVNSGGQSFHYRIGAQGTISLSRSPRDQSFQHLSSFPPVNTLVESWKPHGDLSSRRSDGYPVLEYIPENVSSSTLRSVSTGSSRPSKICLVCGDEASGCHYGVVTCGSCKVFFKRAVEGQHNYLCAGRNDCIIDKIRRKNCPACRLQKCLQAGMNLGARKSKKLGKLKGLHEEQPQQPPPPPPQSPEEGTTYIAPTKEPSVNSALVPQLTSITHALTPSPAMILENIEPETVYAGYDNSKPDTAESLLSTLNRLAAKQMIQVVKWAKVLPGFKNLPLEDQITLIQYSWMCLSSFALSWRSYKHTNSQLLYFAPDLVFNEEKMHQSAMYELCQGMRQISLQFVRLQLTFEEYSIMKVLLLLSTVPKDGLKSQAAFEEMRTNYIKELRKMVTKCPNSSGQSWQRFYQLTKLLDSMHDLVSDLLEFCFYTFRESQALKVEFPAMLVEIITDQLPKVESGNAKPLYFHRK

Point of comparison: `C[C@@H]1CC2=CC(=O)CC[C@@H]2C2CC[C@@]3(C)C(CC[C@@H]3O)C21` (some centres undefined), relative binding affinity (RBA) 0.74. Against it:
- C[C@@H]1CC2=CC(=O)CC[C@@H]2C2CC[C@@]3(C)C(C[C@H](F)[C@@H]3O)C21 (some centres undefined) — lower, 0.05
- C[C@@H]1CC2=CC(=O)CC[C@@H]2C2CC[C@@]3(C)C(C[C@@H](F)[C@@H]3O)C21 (some centres undefined) — lower, 0.21
- C[C@@H]1CC2=CC(=O)CC[C@@H]2C2CC[C@@]3(C)C(CC[C@@]3(O)CF)C21 (some centres undefined) — higher, 0.86
- C[C@]12C=CC3=C4CCC(=O)C=C4CCC3C1CC[C@@]2(O)CF (some centres undefined) — higher, 4.5
- C[C@]1(O)CC[C@H]2[C@@H]3CCC4=CC(=O)CCC4=C3C=C[C@@]21C — higher, 25.4
- C[C@]12CC[C@H]3[C@@H](CCC4=CC(=O)CC[C@@H]43)[C@@H]1CC[C@@H]2O — higher, 2

species on record: Rattus norvegicus; assay: Relative affinity for rat androgen receptor(AR) and mineralocorticoid receptor(MR); how it was run: as §2

Point of comparison: `C[C@@H]1CC2=CC(=O)CC[C@@H]2C2CC[C@@]3(C)C(C[C@@H](F)[C@@H]3O)C21` (some centres undefined), RBA ratio 104. Against it:
- C[C@@H]1CC2=CC(=O)CC[C@@H]2C2CC[C@@]3(C)C(C[C@H](F)[C@@H]3O)C21 (some centres undefined) — higher, 730
- C[C@@H]1CC2=CC(=O)CC[C@@H]2C2CC[C@@]3(C)C(CC[C@@]3(O)CF)C21 (some centres undefined) — lower, 61.9
- C[C@]12C=CC3=C4CCC(=O)C=C4CCC3C1CC[C@@]2(O)CF (some centres undefined) — lower, 4.2
- C[C@]1(O)CC[C@H]2[C@@H]3CCC4=CC(=O)CCC4=C3C=C[C@@]21C — lower, 3.9
- C[C@@H]1CC2=CC(=O)CC[C@@H]2C2CC[C@@]3(C)C(CC[C@@H]3O)C21 (some centres undefined) — higher, 210

target: T3, Sex hormone-binding globulin (Homo sapiens) (UniProt P04278); assay: Displacement of [3H]estradiol from human Sex steroid binding protein (SBP); how it was run: as §1
T3 sequence (whole entry): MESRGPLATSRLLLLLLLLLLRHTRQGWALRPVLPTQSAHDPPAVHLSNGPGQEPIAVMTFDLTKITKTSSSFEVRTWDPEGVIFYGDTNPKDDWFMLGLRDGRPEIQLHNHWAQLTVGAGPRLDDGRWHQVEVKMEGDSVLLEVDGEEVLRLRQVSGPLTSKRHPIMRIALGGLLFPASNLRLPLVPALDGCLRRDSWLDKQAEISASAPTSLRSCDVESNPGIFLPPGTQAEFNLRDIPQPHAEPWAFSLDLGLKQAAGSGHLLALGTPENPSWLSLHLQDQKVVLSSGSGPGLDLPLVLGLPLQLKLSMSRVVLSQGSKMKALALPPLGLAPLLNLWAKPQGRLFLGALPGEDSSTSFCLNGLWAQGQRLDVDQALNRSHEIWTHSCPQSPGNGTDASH

Point of comparison: `C[C@@H]1CC2=CC(=O)CC[C@@H]2C2CC[C@@]3(C)C(C[C@@H](F)[C@@H]3O)C21` (some centres undefined), relative binding affinity (RBA) 4.01. Against it:
- C[C@@H]1CC2=CC(=O)CC[C@@H]2C2CC[C@@]3(C)C(C[C@H](F)[C@@H]3O)C21 (some centres undefined) — lower, 3.75
- C[C@@H]1CC2=CC(=O)CC[C@@H]2C2CC[C@@]3(C)C(CC[C@@]3(O)CF)C21 (some centres undefined) — lower, 3
- C[C@]12C=CC3=C4CCC(=O)C=C4CCC3C1CC[C@@]2(O)CF (some centres undefined) — lower, 2.2
- C[C@]1(O)CC[C@H]2[C@@H]3CCC4=CC(=O)CCC4=C3C=C[C@@]21C — lower, 4
- C[C@]12CC[C@H]3[C@@H](CCC4=CC(=O)CC[C@@H]43)[C@@H]1CC[C@@H]2O — higher, 29.9
- C[C@@H]1CC2=CC(=O)CC[C@@H]2C2CC[C@@]3(C)C(CC[C@@H]3O)C21 (some centres undefined) — higher, 28.7

tested on: not listed separately; assay: Relative affinity for rat androgen receptor(AR) and human Sex steroid binding protein (SBP); how it was run: as §2

Point of comparison: `C[C@@H]1CC2=CC(=O)CC[C@@H]2C2CC[C@@]3(C)C(C[C@H](F)[C@@H]3O)C21` (some centres undefined), RBA ratio 9.7. Against it:
- C[C@@H]1CC2=CC(=O)CC[C@@H]2C2CC[C@@]3(C)C(C[C@@H](F)[C@@H]3O)C21 (some centres undefined) — lower, 5.5
- C[C@@H]1CC2=CC(=O)CC[C@@H]2C2CC[C@@]3(C)C(CC[C@@]3(O)CF)C21 (some centres undefined) — higher, 17.7
- C[C@]12C=CC3=C4CCC(=O)C=C4CCC3C1CC[C@@]2(O)CF (some centres undefined) — lower, 8.5
- C[C@]1(O)CC[C@H]2[C@@H]3CCC4=CC(=O)CCC4=C3C=C[C@@]21C — higher, 25
- C[C@@H]1CC2=CC(=O)CC[C@@H]2C2CC[C@@]3(C)C(CC[C@@H]3O)C21 (some centres undefined) — lower, 5.4
